ChEMBL document CHEMBL1158936, “New avarone and avarol derivatives from the marine sponge Dysidea cinerea” (J Nat Prod, 1991)
≈ marks a conversion by molar mass, not a printed value. Calls of active or inactive are those of the source. No cut-off for these calls is given here.

Key:
[1] = tested on: P388; experiment: Cytotoxicity against mouse P388 cells; type: functional, cell-based
Method in brief: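 P388 mouse leukemia cells; cytotoxicity reported as IC50 in μg/ml.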

[2] = tested on: Candida albicans; experiment: Antimicrobial activity against Candida albicans; type: functional
[3] = molecular target: Human immunodeficiency virus type 1 reverse transcriptase (Human immunodeficiency virus 1) (UniProt Q72547); experiment: Inhibition of HIV1 reverse transcriptase

Structure (SMILES) | MIC [2] [µg/mL] | Activity [3] | IC50 [1] [µg/mL]
CC1=CCC[C@H]2[C@](C)(CC3=CC(=O)C=C(O)C3=O)[C@@H](C)CC[C@]12C | 12.5 (≈ 38.1 µM) | Active | 0.6 (≈ 1.83 µM)
CC(=O)Oc1c(O)ccc(O)c1C[C@]1(C)[C@@H](C)CC[C@]2(C)C(C)=CCC[C@@H]12 | 12.5 (≈ 33.6 µM) | inactive | < 0.6
CC1=CCC[C@H]2[C@](C)(Cc3c(O)ccc(O)c3O)[C@@H](C)CC[C@]12C |  | inactive | 

Second part, led by results:

MIC [2] [µg/mL] | Activity [3] | Structure (SMILES) | IC50 [1] [µg/mL]
 | inactive | CC(=O)OC1=C(C[C@]2(C)[C@@H](C)CC[C@]3(C)C(C)=CCC[C@@H]23)C(=O)C=CC1=O | 10 (≈ 27 µM)
50 (≈ 145 µM) | Active | CC1=CCC[C@H]2[C@](C)(CC3=C(O)C(=O)C=C(O)C3=O)[C@@H](C)CC[C@]12C | 1.2 (≈ 3.48 µM)
 | Active | COC1=CC(=O)C(C[C@]2(C)[C@@H](C)CC[C@]3(C)C(C)=CCC[C@@H]23)=C(O)C1=O | > 20
